Source: ChEMBL document CHEMBL4689842, “EUbOPEN Chemogenomics Library wave 1” (2021)

Test system: Fibroblast
Test: Multiplex assay against human fibroblast
Assay type: toxicity, cell-based
Summary of the method: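 Live cells were stained at seeding with Hoechst33342, BioTracker Green Microtubule Cytoskeleton Dye, MitoTracker Red and Annexin V Alexa Fluor 680. Following compound addition, they were imaged on a CQ1 microscope at 37°C and 5% CO2 and gated by CellPathfinder machine learning into Hoechst high-intensity objects or normal cells, with normal cells split into healthy, pyknosed or fragmented nuclei and pyknosed cells into mitotic or apoptotic. Tubulin, mitochondrial-mass and membrane-permeability phenotypes are per cents of healthy-nucleus cells.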

[1] = 12 h, 1 µM, compound concentration 1 uM, replicate 1
[2] = 12 h, 1 µM, compound concentration 1 uM, replicate 2
[3] = 12 h, 10 µM, compound concentration 10 uM, replicate 1
[4] = 12 h, 10 µM, compound concentration 10 uM, replicate 2
[5] = 24 h, 1 µM, compound concentration 1 uM, replicate 1
[6] = 24 h, 1 µM, compound concentration 1 uM, replicate 2
[7] = 24 h, 10 µM, compound concentration 10 uM, replicate 1
[8] = 24 h, 10 µM, compound concentration 10 uM, replicate 2
[9] = 48 h, 1 µM, compound concentration 1 uM, replicate 1
[10] = 48 h, 1 µM, compound concentration 1 uM, replicate 2
[11] = 48 h, 10 µM, compound concentration 10 uM, replicate 1
[12] = 48 h, 10 µM, compound concentration 10 uM, replicate 2

## CN1C(=O)[C@@H](NC(=O)c2cc3ccccc3[nH]2)N=C(c2ccccc2)c2ccccc21 [DEVAZEPIDE]
[1]
  Population Apoptotic (%): 72%
  Population Fragmented Nuclei (%): 21%
  Population Healthy Nuclei (%): 36%
  Population Hoechst High Intensity Objects (%): 13%
  Population Membrane Permeable-Phenotype (%): 34%
  Population Mitochondria Different-Phenotype (%): 3%
  Population Mitotic Cells (%): 27%
  Population Normal (%): 87%
  Population Pyknosed Nuclei (%): 41%
  Population Tubulin-Different-Phenotype (%): 56%
  Total Cell Count: 100
[2]
  Population Apoptotic (%): 33%
  Population Fragmented Nuclei (%): 4%
  Population Healthy Nuclei (%): 85%
  Population Hoechst High Intensity Objects (%): 5%
  Population Membrane Permeable-Phenotype (%): 9%
  Population Mitochondria Different-Phenotype (%): 23%
  Population Mitotic Cells (%): 66%
  Population Normal (%): 94%
  Population Pyknosed Nuclei (%): 9%
  Population Tubulin-Different-Phenotype (%): 10%
  Total Cell Count: 68
[3]
  Population Apoptotic (%): 67%
  Population Fragmented Nuclei (%): 18%
  Population Healthy Nuclei (%): 48%
  Population Hoechst High Intensity Objects (%): 16%
  Population Membrane Permeable-Phenotype (%): 42%
  Population Mitochondria Different-Phenotype (%): 15%
  Population Mitotic Cells (%): 32%
  Population Normal (%): 83%
  Population Pyknosed Nuclei (%): 33%
  Population Tubulin-Different-Phenotype (%): 68%
  Total Cell Count: 112
[4]
  Population Apoptotic (%): 33%
  Population Fragmented Nuclei (%): 20%
  Population Healthy Nuclei (%): 75%
  Population Hoechst High Intensity Objects (%): 7%
  Population Membrane Permeable-Phenotype (%): 37%
  Population Mitochondria Different-Phenotype (%): 48%
  Population Mitotic Cells (%): 66%
  Population Normal (%): 92%
  Population Pyknosed Nuclei (%): 5%
  Population Tubulin-Different-Phenotype (%): 66%
  Total Cell Count: 65
[5]
  Population Apoptotic (%): 44%
  Population Fragmented Nuclei (%): 25%
  Population Healthy Nuclei (%): 46%
  Population Hoechst High Intensity Objects (%): 13%
  Population Membrane Permeable-Phenotype (%): 21%
  Population Mitochondria Different-Phenotype (%): 14%
  Population Mitotic Cells (%): 56%
  Population Normal (%): 86%
  Population Pyknosed Nuclei (%): 27%
  Population Tubulin-Different-Phenotype (%): 73%
  Total Cell Count: 104
[6]
  Population Apoptotic (%): 37%
  Population Fragmented Nuclei (%): 7%
  Population Healthy Nuclei (%): 82%
  Population Hoechst High Intensity Objects (%): 1%
  Population Membrane Permeable-Phenotype (%): 3%
  Population Mitochondria Different-Phenotype (%): 10%
  Population Mitotic Cells (%): 62%
  Population Normal (%): 98%
  Population Pyknosed Nuclei (%): 10%
  Population Tubulin-Different-Phenotype (%): 6%
  Total Cell Count: 79
[7]
  Population Apoptotic (%): 43%
  Population Healthy Nuclei (%): 54%
  Population Hoechst High Intensity Objects (%): 12%
  Population Membrane Permeable-Phenotype (%): 34%
  Population Mitochondria Different-Phenotype (%): 9%
  Population Mitotic Cells (%): 56%
  Population Normal (%): 87%
  Population Pyknosed Nuclei (%): 16%
  Population Tubulin-Different-Phenotype (%): 55%
  Total Cell Count: 108
[8]
  Population Apoptotic (%): 92%
  Population Fragmented Nuclei (%): 28%
  Population Healthy Nuclei (%): 49%
  Population Hoechst High Intensity Objects (%): 7%
  Population Membrane Permeable-Phenotype (%): 19%
  Population Mitochondria Different-Phenotype (%): 45%
  Population Mitotic Cells (%): 7%
  Population Normal (%): 92%
  Population Pyknosed Nuclei (%): 22%
  Population Tubulin-Different-Phenotype (%): 51%
  Total Cell Count: 68
[9]
  Population Apoptotic (%): 53%
  Population Fragmented Nuclei (%): 35%
  Population Healthy Nuclei (%): 46%
  Population Hoechst High Intensity Objects (%): 22%
  Population Membrane Permeable-Phenotype (%): 36%
  Population Mitochondria Different-Phenotype (%): 18%
  Population Mitotic Cells (%): 46%
  Population Normal (%): 77%
  Population Pyknosed Nuclei (%): 18%
  Population Tubulin-Different-Phenotype (%): 66%
  Total Cell Count: 92
[10]
  Population Apoptotic (%): 0%
  Population Fragmented Nuclei (%): 19%
  Population Healthy Nuclei (%): 79%
  Population Hoechst High Intensity Objects (%): 7%
  Population Membrane Permeable-Phenotype (%): 14%
  Population Mitochondria Different-Phenotype (%): 3%
  Population Mitotic Cells (%): 100%
  Population Normal (%): 92%
  Population Pyknosed Nuclei (%): 0%
  Population Tubulin-Different-Phenotype (%): 54%
  Total Cell Count: 127
[11]
  Population Apoptotic (%): 66%
  Population Fragmented Nuclei (%): 44%
  Population Healthy Nuclei (%): 42%
  Population Hoechst High Intensity Objects (%): 12%
  Population Membrane Permeable-Phenotype (%): 22%
  Population Mitochondria Different-Phenotype (%): 12%
  Population Mitotic Cells (%): 33%
  Population Normal (%): 87%
  Population Pyknosed Nuclei (%): 12%
  Population Tubulin-Different-Phenotype (%): 57%
  Total Cell Count: 107
[12]
  Population Apoptotic (%): 100%
  Population Fragmented Nuclei (%): 37%
  Population Healthy Nuclei (%): 61%
  Population Hoechst High Intensity Objects (%): 8%
  Population Membrane Permeable-Phenotype (%): 29%
  Population Mitochondria Different-Phenotype (%): 11%
  Population Mitotic Cells (%): 0%
  Population Normal (%): 91%
  Population Pyknosed Nuclei (%): 1%
  Population Tubulin-Different-Phenotype (%): 61%
  Total Cell Count: 96
